Calls of active or inactive are those of the source. The rule behind the calls is not given here.
Tests used:
[1] = molecular target: T1, DCN1-like protein 1/NEDD8-conjugating enzyme Ubc12 (Homo sapiens) (UniProt Q96GG9+P61081); settings: dose 500.0 nM, time 1.0 hrs
[2] = system: MGC-803; experiment: Upregulation of NRF2 protein expression in human MGC-803 cells incubated for 24 hrs by Western blot analysis; type: functional, cell-based; settings: dose 1-10 µM
Summary of the method: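 Cells were grown at 37 °C in 5% CO2 with 10% FBS, MGC-803 in DMEM and KYSE70 in RPMI 1640. They were exposed to the indicated compound concentrations for 24 h, then lysed in RIPA with protease inhibitors and quantified by BCA. 30 μg of protein was run on 8% SDS-PAGE and blotted to nitrocellulose. Primary antibody was applied overnight at 4 °C, with HRP secondary and ECL film detection. GAPDH served as the loading control; the experiment was done three times.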

[3] = molecular target: DCN1-like protein 1/NEDD8-conjugating enzyme Ubc12 (Homo sapiens, UniProt Q96GG9); experiment: Inhibition of GST-tagged DCN1 PONY domain (unknown origin)/human N-terminal acetylated UBC12 (1 to 12 residues) protein-protein interaction incubated for 1 hr by HTRF analysis; type: protein assay
[4] = system: MGC-803; experiment: Induction of p21 accumulation in human MGC-803 cells incubated for 24 hrs by Western blot analysis; type: functional, cell-based; settings: dose 1-10 µM
Summary of the method: (§1)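 Cells in 6-well plates were exposed to compound for 24 h. MGC-803 were grown in DMEM and KYSE70 in RPMI 1640, both with 10% FBS at 37 °C and 5% CO2. Lysates were made in RIPA with protease inhibitors and quantified by BCA. 30 μg protein was run on 8% SDS-PAGE and blotted to nitrocellulose. Primary antibodies were applied overnight at 4 °C, then HRP secondaries, with ECL and film detection. GAPDH was the loading control. Run three times.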

[5] = Metabolic stability in rat liver microsomes assessed as intrinsic clearance; type: ADME, Microsome; settings: read-out: CLH
[6] = molecular target: Cullin-4B (Homo sapiens) (UniProt Q13620); experiment: Inhibition of cullin4B neddylation in UBC/DCN1 overactivated human MGC-803 cells at 0.3 to 10 uM incubated for 24 hrs by Western blot analysis; type: cell-based; settings: dose 0.3-10 µM
Summary of the method: as §1

[7] = molecular target: Cullin-1 (Homo sapiens) (UniProt Q13616); experiment: Inhibition of cullin1 neddylation in UBC/DCN1 overactivated human MGC-803 cells at 10 uM incubated for 24 hrs by Western blot analysis; type: cell-based
Summary of the method: as §1

[8] = system: MGC-803; experiment: Induction of ROS generation in human MGC-803 cells at 3 uM incubated for 24 hrs by DCFH-DA staining based flow cytometry analysis (reference value: 2.2%); type: functional
[9] = Metabolic stability in rat liver microsomes assessed as half life; type: ADME, Microsome
[10] = molecular target: Cullin-4A (Homo sapiens) (UniProt Q13619); experiment: Inhibition of cullin4A neddylation in human KYSE-70 cells at 0.3 to 10 uM incubated for 24 hrs by Western blot analysis; type: cell-based; settings: KYSE-70 cell line, dose 0.3-10 µM
Summary of the method: as §1

[11] = system: MGC-803; experiment: Inhibition of cullin3 neddylation in UBC/DCN1 overactivated human MGC-803 cells at 3 uM incubated for 24 hrs by Western blot analysis; type: cell-based
Summary of the method: as §1

[12] = molecular target: CDK9/cyclin T1 (Homo sapiens) (UniProt O60563+P50750); experiment: Inhibition of C-terminal His6 tagged full length recombinant human CDK9/full length human Cyclin T1 expressed in baculovirus infected Sf21 cells using 5-FAM-ACSYSPTSPSYSPTSPSYSPTSPSKK as substrate at 10 uM incubated for 60 mins in presence of ATP relative to control
Summary of the method: (§2)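 CDK/cyclin complexes were assayed with 3 μM 5-FAM peptide substrate. ATP was 20 μM for CDK1, 30 μM for CDK2, 280 μM for CDK4, 800 μM for CDK6 and 10 μM for CDK9. Buffer was 50 mM HEPES pH 7.5, 0.0015% Brij-35, 10 mM MgCl2 and 2 mM DTT. Reactions ran 60 min at 28 °C and were stopped with EDTA. Caliper conversion values were converted to % inhibition.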

[13] = molecular target: Cyclin-dependent kinase 1/cyclin B (Homo sapiens) (UniProt P06493+P14635+Q8WWL7+O95067); experiment: Inhibition of C-terminal His6 tagged human full length CDK1/N-terminal GST-tagged human full length Cyclin B expressed in baculovirus infected Sf21 cells using 5-FAM-QSPKKG-CONH2 as substrate at 10 uM incubated for 60 mins in presence of ATP relative to control
Summary of the method: as §2

[14] = system: KYSE-70; experiment: Induction of p27 accumulation in human KYSE-70 cells incubated for 24 hrs by Western blot analysis; type: functional, cell-based; settings: dose 0.3-10 µM
Summary of the method: as §1

[15] = molecular target: T1, DCN1-like protein 1/NEDD8-conjugating enzyme Ubc12 (Homo sapiens); settings: dose 500.0 nM, time 1.0 hrs; remark: listed apart in the source
[16] = molecular target: CDK2/Cyclin A2 (Homo sapiens) (UniProt P24941+P20248); experiment: Inhibition of GST-tagged human CDK2/Cyclin A2 expressed in baculovirus infected Sf9 cells using 5-FAM-QSPKKG-CONH2 as substrate at 10 uM incubated for 60 mins in presence of ATP relative to control
Summary of the method: as §2

[17] = system: MGC-803; experiment: Induction of ROS generation in human MGC-803 cells at 1 uM incubated for 24 hrs by DCFH-DA staining based flow cytometry analysis (reference value: 2.2%); type: functional
[18] = molecular target: CDK6/cyclin D3 (Homo sapiens) (UniProt P30281+Q00534); experiment: Inhibition of full length human CDK6/N-terminal GST fused human cyclinD3 expressed in baculovirus expression system using 5-FAMIPTSPITTTYFFFKKK-COOH as substrate at 10 uM incubated for 60 mins in presence of ATP relative to control
Summary of the method: as §2

T1 sequence (P61081 whole entry, looked up): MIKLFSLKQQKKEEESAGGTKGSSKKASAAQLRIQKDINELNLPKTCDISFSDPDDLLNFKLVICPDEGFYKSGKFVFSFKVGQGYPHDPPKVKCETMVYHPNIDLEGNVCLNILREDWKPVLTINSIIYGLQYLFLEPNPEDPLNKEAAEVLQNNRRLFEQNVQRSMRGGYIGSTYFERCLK
T1 sequence (Q96GG9 whole entry, looked up): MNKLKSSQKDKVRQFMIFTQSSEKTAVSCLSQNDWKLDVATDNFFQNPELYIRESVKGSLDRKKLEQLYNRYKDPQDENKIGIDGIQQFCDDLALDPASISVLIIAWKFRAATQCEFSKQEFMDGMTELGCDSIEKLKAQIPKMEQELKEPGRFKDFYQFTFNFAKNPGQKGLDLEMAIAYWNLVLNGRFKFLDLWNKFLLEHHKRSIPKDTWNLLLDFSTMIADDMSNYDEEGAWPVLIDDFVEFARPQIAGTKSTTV
Sequence of Cullin-4A (Homo sapiens) (Q13619 whole entry): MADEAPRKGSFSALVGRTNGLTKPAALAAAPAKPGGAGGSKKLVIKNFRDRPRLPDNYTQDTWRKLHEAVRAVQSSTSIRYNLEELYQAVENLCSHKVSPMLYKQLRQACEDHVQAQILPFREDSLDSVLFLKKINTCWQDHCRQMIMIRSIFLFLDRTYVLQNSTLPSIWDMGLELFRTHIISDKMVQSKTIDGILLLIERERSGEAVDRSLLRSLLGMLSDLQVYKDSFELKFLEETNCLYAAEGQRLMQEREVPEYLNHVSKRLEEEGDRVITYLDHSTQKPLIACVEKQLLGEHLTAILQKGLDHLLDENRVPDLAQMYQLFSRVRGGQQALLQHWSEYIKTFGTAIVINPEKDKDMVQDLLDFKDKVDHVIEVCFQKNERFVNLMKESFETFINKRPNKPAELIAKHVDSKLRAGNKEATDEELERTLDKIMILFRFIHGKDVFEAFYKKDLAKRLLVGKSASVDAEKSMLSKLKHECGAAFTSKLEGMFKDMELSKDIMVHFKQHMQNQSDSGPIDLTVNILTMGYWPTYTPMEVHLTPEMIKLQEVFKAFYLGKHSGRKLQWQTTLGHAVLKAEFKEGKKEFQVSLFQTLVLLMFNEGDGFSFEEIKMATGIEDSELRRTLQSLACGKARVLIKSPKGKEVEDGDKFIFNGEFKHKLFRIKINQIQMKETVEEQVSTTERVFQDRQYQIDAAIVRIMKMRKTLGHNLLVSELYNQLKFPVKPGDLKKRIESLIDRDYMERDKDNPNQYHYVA
Sequence of Cullin-4B (Homo sapiens) (Q13620 whole entry): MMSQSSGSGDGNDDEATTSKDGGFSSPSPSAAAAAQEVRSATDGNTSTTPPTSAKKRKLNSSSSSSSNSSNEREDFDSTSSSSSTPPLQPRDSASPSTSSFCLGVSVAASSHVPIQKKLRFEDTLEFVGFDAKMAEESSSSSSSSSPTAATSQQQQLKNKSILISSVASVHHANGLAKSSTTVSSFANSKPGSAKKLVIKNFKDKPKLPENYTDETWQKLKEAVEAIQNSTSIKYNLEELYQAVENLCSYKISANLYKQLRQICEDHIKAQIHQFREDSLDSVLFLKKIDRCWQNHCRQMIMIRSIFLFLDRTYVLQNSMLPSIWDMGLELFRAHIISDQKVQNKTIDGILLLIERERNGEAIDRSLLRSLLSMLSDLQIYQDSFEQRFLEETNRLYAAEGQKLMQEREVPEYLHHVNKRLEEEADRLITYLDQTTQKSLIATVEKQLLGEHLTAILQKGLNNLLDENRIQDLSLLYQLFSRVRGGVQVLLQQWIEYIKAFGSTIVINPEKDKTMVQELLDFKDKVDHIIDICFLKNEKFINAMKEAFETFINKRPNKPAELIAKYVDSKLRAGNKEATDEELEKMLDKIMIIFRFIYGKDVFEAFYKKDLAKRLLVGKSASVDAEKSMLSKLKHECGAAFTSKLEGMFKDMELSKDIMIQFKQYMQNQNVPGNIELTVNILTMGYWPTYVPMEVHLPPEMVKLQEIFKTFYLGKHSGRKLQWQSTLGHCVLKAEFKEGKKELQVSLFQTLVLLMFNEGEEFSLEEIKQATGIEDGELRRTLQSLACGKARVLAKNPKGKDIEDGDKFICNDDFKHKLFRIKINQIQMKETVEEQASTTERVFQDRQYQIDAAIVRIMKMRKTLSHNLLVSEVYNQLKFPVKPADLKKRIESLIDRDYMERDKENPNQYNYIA
Sequence of Cullin-1 (Homo sapiens) (Q13616 whole entry): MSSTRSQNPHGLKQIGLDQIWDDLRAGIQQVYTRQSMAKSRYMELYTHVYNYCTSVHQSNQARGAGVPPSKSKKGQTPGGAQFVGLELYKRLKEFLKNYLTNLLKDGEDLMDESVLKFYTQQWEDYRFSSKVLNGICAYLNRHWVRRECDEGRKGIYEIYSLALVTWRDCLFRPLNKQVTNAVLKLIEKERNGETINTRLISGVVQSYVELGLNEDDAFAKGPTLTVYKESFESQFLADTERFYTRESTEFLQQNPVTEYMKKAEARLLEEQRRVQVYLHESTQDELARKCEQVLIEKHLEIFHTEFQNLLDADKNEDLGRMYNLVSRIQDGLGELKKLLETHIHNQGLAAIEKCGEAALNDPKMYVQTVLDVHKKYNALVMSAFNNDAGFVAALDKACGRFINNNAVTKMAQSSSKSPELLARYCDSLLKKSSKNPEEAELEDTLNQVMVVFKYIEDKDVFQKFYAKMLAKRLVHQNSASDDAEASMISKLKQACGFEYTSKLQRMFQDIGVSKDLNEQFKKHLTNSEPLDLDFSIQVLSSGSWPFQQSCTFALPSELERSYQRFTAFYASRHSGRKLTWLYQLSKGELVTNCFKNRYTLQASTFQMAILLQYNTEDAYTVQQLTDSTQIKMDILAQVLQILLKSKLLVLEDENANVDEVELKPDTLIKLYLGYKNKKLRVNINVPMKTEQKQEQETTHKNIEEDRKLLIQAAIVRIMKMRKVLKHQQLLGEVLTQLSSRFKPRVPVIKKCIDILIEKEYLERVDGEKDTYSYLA
Sequence of DCN1-like protein 1/NEDD8-conjugating enzyme Ubc12 (Q96GG9 whole entry, the tested form may be a part): as the sequence (Q96GG9 whole entry, looked up) above
Sequence of DCN1-like protein 1/NEDD8-conjugating enzyme Ubc12 (P61081 whole entry, further chain, the tested form may be a part): as the sequence (P61081 whole entry, looked up) above

inhibition [1]: Active | IC50 [3]: 11 nM | CLint scaled [5]: 497 mL/min/kg | inhibition [6]: inactive | inhibition [7]: Active | half-life [9]: < 5 min | inhibition [10]: inactive | inhibition [12]: -8.4% | inhibition [13]: 9.6% | inhibition [15]: Active | inhibition [16]: 20.5% | inhibition [18]: 21.8%
Structure (SMILES): Cc1cc(Sc2nnnn2CCN(C)C)n2nc(SCc3ccc(Cl)cc3)nc2n1.Cl
Activity [2]: Dose-Dependent Effect | Activity [4]: Dose-Dependent Effect | Activity [8]: 2.6% | inhibition [11]: Active | Activity [14]: Dose-Dependent Effect | Activity [17]: 3.8%

— ChEMBL document CHEMBL5260843 (J Med Chem, 2019)
